According to ChEMBL document CHEMBL4400543, “Identification and Characterization of AES-135, a Hydroxamic Acid-Based HDAC Inhibitor That Prolongs Survival in an Orthotopic Mouse Model of Pancreatic Cancer” (J Med Chem, 2019):
Activity calls are given as the source filed them.

Assays:
[1] = target: Signal transducer and activator of transcription 3 (Homo sapiens) (UniProt P40763); assay: Inhibition of STAT3 phosphorylation at S727 residue in human BTSC 143EF cells at 1 to 10 uM after 24 hrs by Western blot method; type: cell-based
Chain of Signal transducer and activator of transcription 3 (Homo sapiens) (P40763 whole entry): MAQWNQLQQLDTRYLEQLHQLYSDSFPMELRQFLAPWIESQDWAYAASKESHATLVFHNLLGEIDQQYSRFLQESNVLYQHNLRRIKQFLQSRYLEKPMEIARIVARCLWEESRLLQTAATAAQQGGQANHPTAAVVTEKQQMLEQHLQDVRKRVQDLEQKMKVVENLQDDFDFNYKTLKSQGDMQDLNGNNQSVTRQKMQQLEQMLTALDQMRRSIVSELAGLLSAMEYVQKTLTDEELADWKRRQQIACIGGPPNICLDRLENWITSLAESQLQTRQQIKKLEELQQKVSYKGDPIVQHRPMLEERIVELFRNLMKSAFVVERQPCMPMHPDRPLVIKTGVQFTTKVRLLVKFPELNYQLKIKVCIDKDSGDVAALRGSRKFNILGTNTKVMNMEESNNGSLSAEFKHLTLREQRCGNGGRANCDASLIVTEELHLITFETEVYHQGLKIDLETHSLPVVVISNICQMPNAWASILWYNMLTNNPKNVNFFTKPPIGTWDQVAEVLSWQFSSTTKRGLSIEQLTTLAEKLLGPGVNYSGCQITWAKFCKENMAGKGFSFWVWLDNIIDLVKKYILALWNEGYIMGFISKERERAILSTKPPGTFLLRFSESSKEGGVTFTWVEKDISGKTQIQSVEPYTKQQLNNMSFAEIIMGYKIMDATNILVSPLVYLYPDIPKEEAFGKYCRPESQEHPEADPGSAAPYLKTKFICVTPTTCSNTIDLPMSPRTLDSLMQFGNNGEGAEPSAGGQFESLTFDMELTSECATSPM
Method in brief: (§1)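 BTSCs dissociated to single cells and treated with drug or DMSO. Lysed in RIPA buffer with protease inhibitors. 20 μg lysate run on SDS-PAGE and transferred to nitrocellulose. Blocked in 5% milk, primary antibody overnight at 4 °C, then HRP secondary for 1 h.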

[2] = Clearance in NSG mouse at 20 mg/kg, ip administered as single dose by HPLC-MS/MS analysis; type: ADME, organism-based; details: in vivo
Method in brief: (§2)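 NSG mice given a single 20 mg/kg IP dose in Cremophor EL/EtOH (1:1, 4% final volume)/sterile saline. Tail-vein blood at 0.5, 1, 2, 4, 8 and 24 h, n = 2. Drug quantified in serum/plasma. Half-life and clearance calculated assuming 100% bioavailability.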

[3] = Drug uptake in NSG mouse serum at 20 mg/kg, ip administered as single dose and measured at 24 hrs by HPLC-MS/MS analysis; type: ADME, organism-based; details: read-out: Drug uptake; method in brief: as §2
Mus musculus = assay: Antitumor activity against mouse KPC cells allografted in […] C57BI/6 mouse assessed as mean survival time at 50 mg/kg, ip administered daily for 5 days per week for 1 month starting on day 7 post implantation (reference value: 29.5 days); type: functional, organism-based
[4] = Stability of the compound in DMSO at 10 mM after 25 hrs in presence of reduced L-glutathione by HPLC analysis; type: physicochemical; details: 10000 µM
Method in brief: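 A 10 mM DMSO stock was mixed with 100-fold excess reduced glutathione in HEPES buffer, pH 7.4. Samples were analysed by reversed-phase HPLC at regular intervals, with UV at 254 nm. Decay of the parent compound was followed as loss of its peak area.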

Panc1005 [5] = assay: Cytotoxicity against human Panc 10.05 cells assessed as reduction in tumor spheroid intensity after 72 hrs in presence of human CAF19 cells by Alamar Blue assay; type: functional, cell-based; details: Panc1005, 72 h
Method in brief: (§3)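 3D spheroids of patient-derived PDAC cells (tomato red) alone or with CAF19 cells, plus CAF cultures. Imaging read-outs: area is the μ2 of objects above a tomato red intensity threshold; intensity is summed red or green pixel fluorescence after background removal. n = 3–5.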

[6] = target: Polyamine deacetylase HDAC10 (Homo sapiens) (UniProt Q969S8); assay: Inhibition of recombinant human HDAC10 expressed in SF9 baculoviral system at 10 uM using FAM-labeled acetylated peptide as substrate by EMSA relative to control
Chain of Polyamine deacetylase HDAC10 (Homo sapiens) (Q969S8 whole entry): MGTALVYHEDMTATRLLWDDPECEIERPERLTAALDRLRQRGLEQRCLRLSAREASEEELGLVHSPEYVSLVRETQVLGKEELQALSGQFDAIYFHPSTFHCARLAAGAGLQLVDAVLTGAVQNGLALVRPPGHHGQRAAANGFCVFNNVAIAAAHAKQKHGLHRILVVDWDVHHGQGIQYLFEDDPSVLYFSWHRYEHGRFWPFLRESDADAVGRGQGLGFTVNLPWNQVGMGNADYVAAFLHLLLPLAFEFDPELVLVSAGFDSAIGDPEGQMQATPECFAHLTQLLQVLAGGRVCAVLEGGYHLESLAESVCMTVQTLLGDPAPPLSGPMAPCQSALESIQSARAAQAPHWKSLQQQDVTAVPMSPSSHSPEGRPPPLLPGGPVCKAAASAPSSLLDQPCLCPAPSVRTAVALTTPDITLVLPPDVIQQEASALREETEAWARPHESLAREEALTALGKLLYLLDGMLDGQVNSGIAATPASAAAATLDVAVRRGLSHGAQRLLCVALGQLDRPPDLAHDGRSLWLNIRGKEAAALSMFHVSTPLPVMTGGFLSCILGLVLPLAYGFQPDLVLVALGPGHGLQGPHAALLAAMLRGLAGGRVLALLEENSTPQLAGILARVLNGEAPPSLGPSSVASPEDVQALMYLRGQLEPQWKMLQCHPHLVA
Method in brief: (§4)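 Full-length recombinant human HDACs from an Sf9 baculovirus system. Single-point screen at 10 μM by microfluidic mobility-shift assay with FAM-labeled acetylated peptide substrate. Buffer: 100 mM HEPES pH 7.5, 25 mM KCl, 0.1% BSA, 0.01% Triton X-100, 1% DMSO. % inhibition from product/(substrate + product) against no-inhibitor and no-enzyme controls.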

Homo sapiens = species on record: Homo sapiens; assay: Cytotoxicity against human D425 cells at 39 nM after 72 hrs by Presto Blue assay; type: functional, cell-based
Method in brief: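 D425 and D458 medulloblastoma cells in DMEM high glucose with 20% FBS, seeded at 1000 cells/well in medium with 1% FBS. Twofold dilutions from 20 μM down to 39 nM. Exposed 3 days at 37 °C. Presto Blue added about 4 h before fluorescence read (540–570 nm). IC50 from % viability versus log concentration.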

[7] = target: Histone deacetylase 1 (Homo sapiens) (UniProt Q13547); assay: Inhibition of recombinant human HDAC1 expressed in SF9 baculoviral system at 10 uM using FAM-labeled acetylated peptide as substrate by EMSA relative to control; method in brief: as §4
Chain of Histone deacetylase 1 (Homo sapiens) (Q13547 whole entry): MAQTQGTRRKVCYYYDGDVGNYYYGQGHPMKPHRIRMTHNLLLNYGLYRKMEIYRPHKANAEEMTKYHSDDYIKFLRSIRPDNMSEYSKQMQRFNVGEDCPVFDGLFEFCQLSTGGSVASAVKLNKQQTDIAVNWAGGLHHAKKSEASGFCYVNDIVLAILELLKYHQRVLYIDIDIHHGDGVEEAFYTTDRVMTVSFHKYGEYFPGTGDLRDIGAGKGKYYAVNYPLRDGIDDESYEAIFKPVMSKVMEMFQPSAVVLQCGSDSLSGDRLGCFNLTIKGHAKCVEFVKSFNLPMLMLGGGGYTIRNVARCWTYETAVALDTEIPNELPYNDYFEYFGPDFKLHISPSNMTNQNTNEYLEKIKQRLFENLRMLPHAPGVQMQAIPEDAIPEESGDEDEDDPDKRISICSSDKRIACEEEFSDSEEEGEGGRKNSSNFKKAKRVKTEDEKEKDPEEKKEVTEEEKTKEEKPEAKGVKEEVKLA

[8] = Drug uptake in NSG mouse serum at 20 mg/kg, ip administered as single dose and measured at 2 hrs by HPLC-MS/MS analysis; type: ADME, organism-based; details: read-out: Drug uptake; method in brief: as §2
[9] = Lipophilicity, log D of the compound at pH 7.4 by LC-ESI MS analysis; type: physicochemical; details: buffer
Method in brief: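 Partitioning measured in a 1-octanol/phosphate-buffered saline system at pH 7.4.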

[10] = Tmax in NSG mouse at 20 mg/kg, ip administered as single dose by HPLC-MS/MS analysis; type: ADME, organism-based; details: in vivo
Method in brief: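 NSG mice received a single 20 mg/kg IP injection in Cremophor EL/EtOH (1:1, 4% final volume)/sterile saline. Tail-vein blood was taken at 0.5, 1, 2, 4, 8 and 24 h, and compound was quantified in plasma (n = 2).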

PC-3 = assay: Cytotoxicity against human PC3 cells at 50 uM after 72 hrs by CellTiter-Blue assay; type: functional, cell-based
[11] = target: Histone deacetylase 4 (Homo sapiens) (UniProt P56524); assay: Inhibition of recombinant human HDAC4 expressed in SF9 baculoviral system at 10 uM using FAM-labeled acetylated peptide as substrate by EMSA relative to control
Chain of Histone deacetylase 4 (Homo sapiens) (P56524 whole entry): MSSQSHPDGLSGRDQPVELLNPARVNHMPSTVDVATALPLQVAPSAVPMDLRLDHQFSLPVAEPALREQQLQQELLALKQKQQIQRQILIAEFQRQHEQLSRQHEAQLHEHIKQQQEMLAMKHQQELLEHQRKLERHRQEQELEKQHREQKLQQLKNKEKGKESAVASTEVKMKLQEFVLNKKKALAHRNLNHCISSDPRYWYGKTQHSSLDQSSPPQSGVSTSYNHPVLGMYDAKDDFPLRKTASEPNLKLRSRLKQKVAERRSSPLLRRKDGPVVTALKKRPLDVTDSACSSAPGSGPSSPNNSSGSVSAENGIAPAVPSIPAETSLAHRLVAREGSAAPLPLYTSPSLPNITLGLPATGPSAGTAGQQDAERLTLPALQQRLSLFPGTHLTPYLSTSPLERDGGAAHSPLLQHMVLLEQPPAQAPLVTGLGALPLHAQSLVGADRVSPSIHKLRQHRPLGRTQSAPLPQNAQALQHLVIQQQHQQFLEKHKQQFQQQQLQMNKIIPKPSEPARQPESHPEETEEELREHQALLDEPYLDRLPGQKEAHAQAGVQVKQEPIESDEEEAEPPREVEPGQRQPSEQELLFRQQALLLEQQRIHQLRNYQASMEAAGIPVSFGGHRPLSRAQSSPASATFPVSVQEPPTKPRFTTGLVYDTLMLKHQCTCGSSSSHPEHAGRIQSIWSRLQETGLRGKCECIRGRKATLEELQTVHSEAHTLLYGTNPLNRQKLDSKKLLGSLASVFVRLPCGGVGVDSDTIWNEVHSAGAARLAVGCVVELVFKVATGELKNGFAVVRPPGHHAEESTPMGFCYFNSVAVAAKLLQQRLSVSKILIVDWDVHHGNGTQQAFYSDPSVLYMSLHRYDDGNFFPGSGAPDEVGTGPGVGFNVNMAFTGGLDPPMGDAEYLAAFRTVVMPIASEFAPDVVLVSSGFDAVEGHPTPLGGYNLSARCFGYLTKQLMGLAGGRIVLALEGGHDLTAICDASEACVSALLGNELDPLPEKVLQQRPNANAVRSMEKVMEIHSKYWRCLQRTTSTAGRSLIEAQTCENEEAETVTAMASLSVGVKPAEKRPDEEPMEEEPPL

[12] = Cmax in NSG mouse at 20 mg/kg, ip administered as single dose and measured at 0.5 hrs by HPLC-MS/MS analysis; type: ADME, organism-based; parameters: dose 20 mg/kg, route intraperitoneal; details: in vivo; method in brief: as §2
Panc1005 [13] = assay: Cytotoxicity against human Panc 10.05 cells assessed as reduction in tumor spheroid intensity after 72 hrs by Alamar Blue assay; type: functional, cell-based; details: Panc1005, 72 h; method in brief: as §3
[14] = Drug uptake in NSG mouse serum at 10 mg/kg, ip administered daily for 5 days by HPLC-MS/MS analysis; type: ADME, organism-based; details: read-out: Drug uptake
Method in brief: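 NSG mice dosed IP once daily for 5 days at 10 or 40 mg/kg, n = 6. Blood collected 5 h after the final injection for serum drug concentration, reported ± SD.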

[15] = Half life in NSG mouse at 20 mg/kg, ip administered as single dose by HPLC-MS/MS analysis; type: ADME, organism-based; details: in vivo; method in brief: as §2
[16] = Drug uptake in NSG mouse serum at 20 mg/kg, ip administered as single dose and measured at 0.5 hrs by HPLC-MS/MS analysis; type: ADME, organism-based; details: read-out: Drug uptake; method in brief: as §2
[17] = Stability of the compound in DMSO at 10 mM after 16 hrs in presence of 100 fold excess reduced L-glutathione by 19F NMR analysis; type: physicochemical; details: 10000 µM
[18] = Apparent permeability across basolateral to apical side in human Caco2 cells at 5 uM by LC-MS/MS analysis; type: ADME, cell-based; details: caco-2, 5 µM
Method in brief: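 Caco-2 monolayer permeability run in duplicate. Monolayer integrity checked by TEER and Lucifer Yellow fluorescence (ex 485/em 530 nm). Papp measured apical-to-basolateral and basolateral-to-apical by LC-ESI-MS/MS with internal standards. Digoxin, prazosin and propranolol as controls.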

[19] = target: Signal transducer and activator of transcription 3 (Homo sapiens) (UniProt P40763); assay: Inhibition of STAT3 phosphorylation at S727 residue in human BTSC 147EF cells at 2 uM after 3 to 24 hrs by Western blot method; type: cell-based; method in brief: as §1
[20] = Cytotoxicity against human […] cells assessed as reduction in tumor spheroid intensity after 72 hrs by Alamar Blue assay; type: cell-based; method in brief: as §3
[21] = Toxicity in NSG mouse at 10 to 40 mg/kg, ip assessed as induction of body weight loss administered daily for 5 days by HPLC-MS/MS analysis; type: organism-based; details: in vivo, 120 h
Method in brief: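 NSG mice were given 10 or 40 mg/kg IP once daily for 5 days (n = 6). Blood was drawn 5 h after the last injection for compound measurement. Toxicity was judged by percentage weight loss versus vehicle-treated mice.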

[22] = Selectivity ratio of IC50 for human CAF19 cells to IC50 for human Pa03C cells

In the case of CC(C)(C)c1ccc(CN(C(=O)CN(Cc2c(F)c(F)c(F)c(F)c2F)S(=O)(=O)c2ccc(F)cc2)c2ccc(C(=O)NO)cc2)cc1, the inhibition [1] is reported as “inactive”, the CL/F [2] is reported as 0.0667 mL/min and the concentration at 24 h [3] is reported as 265 ng/mL. The Activity (Mus musculus) was “inactive”, the Stability [4] was “Stable” and the IC50 (Panc1005 [5]) was 500 nM. The inhibition [6] was 70%, the Activity (Homo sapiens) was “Active” and the inhibition [7] was 72%. It also gave a concentration at 2 h [8] of 5390 ng/mL, a logD [9] of 4.15 and a Tmax [10] of 0.5 h. The Activity (PC-3) was “Active”, the inhibition [11] was 15% and the Cmax [12] was 10.7 µM. It also gave an IC50 (Panc1005 [13]) of 600 nM, a concentration at 120 h [14] of 0.47 µM and a half-life [15] of 5 h. The concentration at 0.5 h [16] was 7450 ng/mL, the Stability [17] was “Stable” and the Papp [18] was 1.02 ×10⁻⁶ cm/s. For the same molecule, the inhibition [19] was “inactive”, the IC50 [20] was 3400 to 4500 nM and the Activity [21] was “Non-Toxic”. For the same molecule, the “Ratio IC50” value [22] was 5 - 6.
